Experimental data taken from ChEMBL document CHEMBL1165965, “Synthesis and structure-activity relationships of 1,2,3,4-tetrahydropyrido[2,3-b]pyrazines as potent and selective inhibitors of the anaplastic lymphoma kinase” (Bioorg Med Chem, 2010).

Key:
[1] = biological target: Ribosomal protein S6 kinase alpha-5 (Homo sapiens) (UniProt O75582); experiment: Inhibition of RPS6KA5 C-terminal domain2 at 1 uM
[2] = biological target: T1, Serine/threonine-protein kinase TAO1 (Homo sapiens) (UniProt Q7L7X3); experiment: Inhibition of TAOK1 at 1 uM
T1 sequence (whole entry): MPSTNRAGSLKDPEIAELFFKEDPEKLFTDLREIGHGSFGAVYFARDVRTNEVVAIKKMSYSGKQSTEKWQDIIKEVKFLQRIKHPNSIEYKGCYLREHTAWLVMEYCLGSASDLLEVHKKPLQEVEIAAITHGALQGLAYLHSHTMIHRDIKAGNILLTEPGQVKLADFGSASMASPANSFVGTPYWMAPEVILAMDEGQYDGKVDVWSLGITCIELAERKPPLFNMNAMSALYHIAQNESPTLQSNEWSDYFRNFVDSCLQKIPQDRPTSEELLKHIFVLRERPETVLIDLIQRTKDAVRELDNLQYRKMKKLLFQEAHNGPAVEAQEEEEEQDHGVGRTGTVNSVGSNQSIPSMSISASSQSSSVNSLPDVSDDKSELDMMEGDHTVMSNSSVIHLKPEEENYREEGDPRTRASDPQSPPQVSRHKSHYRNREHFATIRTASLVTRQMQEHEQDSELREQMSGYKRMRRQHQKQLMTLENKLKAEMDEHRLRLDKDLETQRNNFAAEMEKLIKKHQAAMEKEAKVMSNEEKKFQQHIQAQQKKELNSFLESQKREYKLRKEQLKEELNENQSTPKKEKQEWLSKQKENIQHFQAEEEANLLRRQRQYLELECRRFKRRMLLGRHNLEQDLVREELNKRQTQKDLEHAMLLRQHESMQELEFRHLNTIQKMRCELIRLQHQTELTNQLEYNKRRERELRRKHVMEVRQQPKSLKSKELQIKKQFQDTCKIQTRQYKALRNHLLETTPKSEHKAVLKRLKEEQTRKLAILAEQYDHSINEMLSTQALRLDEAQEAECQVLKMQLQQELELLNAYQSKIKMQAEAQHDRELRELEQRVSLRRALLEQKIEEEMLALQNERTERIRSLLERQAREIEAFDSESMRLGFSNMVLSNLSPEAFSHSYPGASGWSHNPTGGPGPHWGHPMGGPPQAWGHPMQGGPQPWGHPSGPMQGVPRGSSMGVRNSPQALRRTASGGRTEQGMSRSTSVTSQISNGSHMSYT

[3] = biological target: Receptor tyrosine-protein kinase erbB-4 (Homo sapiens) (UniProt Q15303); experiment: Inhibition of ERBB4 at 1 uM
Chain of Receptor tyrosine-protein kinase erbB-4 (Homo sapiens) (Q15303 whole entry): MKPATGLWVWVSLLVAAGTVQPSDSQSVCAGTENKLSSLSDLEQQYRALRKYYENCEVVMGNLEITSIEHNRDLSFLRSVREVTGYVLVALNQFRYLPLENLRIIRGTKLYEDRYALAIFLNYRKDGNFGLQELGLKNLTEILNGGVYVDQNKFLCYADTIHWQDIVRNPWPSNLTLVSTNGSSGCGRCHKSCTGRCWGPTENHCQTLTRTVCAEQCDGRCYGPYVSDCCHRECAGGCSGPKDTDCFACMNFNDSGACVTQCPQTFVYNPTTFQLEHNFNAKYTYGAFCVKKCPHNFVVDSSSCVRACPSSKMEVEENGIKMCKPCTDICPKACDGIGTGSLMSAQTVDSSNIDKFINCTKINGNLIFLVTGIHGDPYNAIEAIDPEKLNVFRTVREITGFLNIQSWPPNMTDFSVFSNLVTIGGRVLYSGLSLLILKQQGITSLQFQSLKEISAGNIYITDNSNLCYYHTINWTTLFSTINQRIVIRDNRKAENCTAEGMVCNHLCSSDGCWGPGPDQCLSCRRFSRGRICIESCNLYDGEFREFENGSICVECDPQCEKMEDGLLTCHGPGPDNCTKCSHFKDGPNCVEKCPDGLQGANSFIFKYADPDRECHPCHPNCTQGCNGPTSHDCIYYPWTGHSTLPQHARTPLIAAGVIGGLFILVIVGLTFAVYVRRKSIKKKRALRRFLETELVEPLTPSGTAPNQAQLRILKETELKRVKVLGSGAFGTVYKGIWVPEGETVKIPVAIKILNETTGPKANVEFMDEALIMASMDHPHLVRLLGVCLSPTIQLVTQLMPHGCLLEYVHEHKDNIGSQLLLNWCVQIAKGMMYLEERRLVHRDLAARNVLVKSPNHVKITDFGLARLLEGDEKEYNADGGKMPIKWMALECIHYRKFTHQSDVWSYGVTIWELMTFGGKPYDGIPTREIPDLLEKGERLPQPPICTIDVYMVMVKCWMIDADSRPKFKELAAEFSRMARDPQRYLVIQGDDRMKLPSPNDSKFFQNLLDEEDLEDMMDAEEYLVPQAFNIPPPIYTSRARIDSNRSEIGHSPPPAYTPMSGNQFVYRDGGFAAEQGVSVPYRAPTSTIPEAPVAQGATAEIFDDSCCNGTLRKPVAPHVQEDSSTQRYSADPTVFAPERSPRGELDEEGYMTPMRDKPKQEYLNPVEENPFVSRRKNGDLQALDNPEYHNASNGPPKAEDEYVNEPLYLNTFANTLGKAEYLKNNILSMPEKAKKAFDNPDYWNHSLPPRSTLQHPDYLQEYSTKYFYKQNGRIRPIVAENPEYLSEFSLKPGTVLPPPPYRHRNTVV
Summary of the method: (§1)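 Single-concentration screen using Ambit Bioscience KINOMEscan technology across a panel of 250–400 kinases. Per-kinase inhibition from this screen was summarized as S(90), the fraction of kinases inhibited by more than 90%.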

[4] = biological target: LIM domain kinase 2 (Homo sapiens) (UniProt P53671); experiment: Inhibition of LIMK2 at 1 uM
Chain of LIM domain kinase 2 (Homo sapiens) (P53671 whole entry, looked up, the tested form may be a part): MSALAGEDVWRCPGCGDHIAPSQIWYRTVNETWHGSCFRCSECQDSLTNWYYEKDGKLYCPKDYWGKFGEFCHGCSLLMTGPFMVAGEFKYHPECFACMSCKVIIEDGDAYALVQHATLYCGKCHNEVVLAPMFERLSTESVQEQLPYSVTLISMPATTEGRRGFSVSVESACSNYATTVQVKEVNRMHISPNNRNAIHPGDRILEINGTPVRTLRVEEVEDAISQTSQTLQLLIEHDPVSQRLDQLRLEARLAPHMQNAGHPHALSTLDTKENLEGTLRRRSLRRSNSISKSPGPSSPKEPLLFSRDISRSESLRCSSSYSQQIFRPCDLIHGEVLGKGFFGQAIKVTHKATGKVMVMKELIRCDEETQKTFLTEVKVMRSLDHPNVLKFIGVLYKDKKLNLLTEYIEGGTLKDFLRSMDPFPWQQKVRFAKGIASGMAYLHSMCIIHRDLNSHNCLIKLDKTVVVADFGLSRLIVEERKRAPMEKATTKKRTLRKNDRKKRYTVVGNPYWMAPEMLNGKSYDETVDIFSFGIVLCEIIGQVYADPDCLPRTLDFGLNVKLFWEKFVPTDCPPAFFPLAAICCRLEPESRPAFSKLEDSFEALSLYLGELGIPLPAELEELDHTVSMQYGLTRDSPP
Summary of the method: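 Single-concentration screen on the Ambit KINOMEscan platform, run against a panel of 250–400 kinases. Per-kinase inhibition was also summarized as S(90), the fraction of kinases inhibited by more than 90%.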

[5] = biological target: T2, Ephrin type-A receptor 8 (Homo sapiens) (UniProt P29322); experiment: Inhibition of EPHA8 at 1 uM; summary of the method: as §1
T2 sequence (whole entry): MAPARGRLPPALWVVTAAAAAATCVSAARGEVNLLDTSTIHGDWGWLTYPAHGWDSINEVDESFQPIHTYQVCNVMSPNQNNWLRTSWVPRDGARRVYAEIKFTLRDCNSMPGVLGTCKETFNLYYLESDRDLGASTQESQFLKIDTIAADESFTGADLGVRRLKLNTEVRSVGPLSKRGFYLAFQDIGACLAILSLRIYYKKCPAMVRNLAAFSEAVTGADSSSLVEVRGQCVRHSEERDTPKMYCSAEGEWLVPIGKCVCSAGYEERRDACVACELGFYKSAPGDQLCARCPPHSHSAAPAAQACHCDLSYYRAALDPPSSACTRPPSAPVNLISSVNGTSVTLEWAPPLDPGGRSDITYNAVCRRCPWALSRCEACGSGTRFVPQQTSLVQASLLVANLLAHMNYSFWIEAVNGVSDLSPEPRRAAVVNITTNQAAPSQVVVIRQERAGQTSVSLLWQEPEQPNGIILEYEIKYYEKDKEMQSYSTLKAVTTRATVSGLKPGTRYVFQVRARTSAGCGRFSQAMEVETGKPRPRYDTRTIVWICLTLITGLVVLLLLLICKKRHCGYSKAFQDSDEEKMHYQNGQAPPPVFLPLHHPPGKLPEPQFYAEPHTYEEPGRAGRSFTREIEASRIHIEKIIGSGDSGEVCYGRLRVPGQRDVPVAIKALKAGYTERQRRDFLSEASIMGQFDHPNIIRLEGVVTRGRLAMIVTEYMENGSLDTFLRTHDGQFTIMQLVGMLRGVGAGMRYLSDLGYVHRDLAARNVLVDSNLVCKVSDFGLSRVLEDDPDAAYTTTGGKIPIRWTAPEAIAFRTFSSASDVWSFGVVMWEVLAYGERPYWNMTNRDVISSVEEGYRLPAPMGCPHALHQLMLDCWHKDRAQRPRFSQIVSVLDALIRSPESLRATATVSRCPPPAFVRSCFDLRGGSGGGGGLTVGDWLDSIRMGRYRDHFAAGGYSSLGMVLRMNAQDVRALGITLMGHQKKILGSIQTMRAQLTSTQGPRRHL

[6] = biological target: Tyrosine-protein kinase CSK (Homo sapiens) (UniProt P41240); experiment: Inhibition of CSK at 1 uM; summary of the method: as §1
Chain of Tyrosine-protein kinase CSK (Homo sapiens) (P41240 2-450 limits assumed): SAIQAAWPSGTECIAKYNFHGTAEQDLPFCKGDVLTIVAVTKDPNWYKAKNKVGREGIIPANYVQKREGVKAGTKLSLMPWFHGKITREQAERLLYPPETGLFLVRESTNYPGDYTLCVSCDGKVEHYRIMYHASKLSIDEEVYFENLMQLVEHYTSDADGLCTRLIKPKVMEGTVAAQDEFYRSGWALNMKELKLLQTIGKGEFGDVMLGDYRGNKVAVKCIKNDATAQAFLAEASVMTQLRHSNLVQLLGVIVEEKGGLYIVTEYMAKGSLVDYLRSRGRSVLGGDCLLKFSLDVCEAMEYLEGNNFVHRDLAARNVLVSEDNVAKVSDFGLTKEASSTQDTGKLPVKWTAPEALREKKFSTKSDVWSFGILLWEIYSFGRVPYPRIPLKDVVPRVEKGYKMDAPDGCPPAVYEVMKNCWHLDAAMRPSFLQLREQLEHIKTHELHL

[7] = biological target: T3, Tyrosine-protein kinase ZAP-70 (Homo sapiens) (UniProt P43403); experiment: Inhibition of ZAP70 at 1 uM
T3 sequence (whole entry): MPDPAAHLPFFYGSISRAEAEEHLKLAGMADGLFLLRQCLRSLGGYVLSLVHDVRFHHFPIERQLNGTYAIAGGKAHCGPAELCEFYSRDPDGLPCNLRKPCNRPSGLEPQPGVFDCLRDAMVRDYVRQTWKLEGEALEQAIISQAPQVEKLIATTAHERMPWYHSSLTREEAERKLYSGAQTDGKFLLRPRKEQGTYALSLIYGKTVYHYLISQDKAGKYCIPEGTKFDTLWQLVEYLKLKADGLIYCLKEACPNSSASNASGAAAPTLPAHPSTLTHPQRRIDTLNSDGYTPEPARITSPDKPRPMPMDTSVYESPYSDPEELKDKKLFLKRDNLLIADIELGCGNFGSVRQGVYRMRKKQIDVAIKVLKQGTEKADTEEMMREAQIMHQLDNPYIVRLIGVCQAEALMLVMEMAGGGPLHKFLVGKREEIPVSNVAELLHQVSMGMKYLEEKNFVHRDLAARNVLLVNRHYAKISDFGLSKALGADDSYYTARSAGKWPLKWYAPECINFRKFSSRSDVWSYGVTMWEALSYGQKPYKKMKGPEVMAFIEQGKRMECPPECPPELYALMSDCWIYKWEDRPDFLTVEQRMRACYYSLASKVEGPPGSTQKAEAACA

Chain of Ribosomal protein S6 kinase alpha-5 (Homo sapiens) (O75582 whole entry, looked up, the tested form may be a part): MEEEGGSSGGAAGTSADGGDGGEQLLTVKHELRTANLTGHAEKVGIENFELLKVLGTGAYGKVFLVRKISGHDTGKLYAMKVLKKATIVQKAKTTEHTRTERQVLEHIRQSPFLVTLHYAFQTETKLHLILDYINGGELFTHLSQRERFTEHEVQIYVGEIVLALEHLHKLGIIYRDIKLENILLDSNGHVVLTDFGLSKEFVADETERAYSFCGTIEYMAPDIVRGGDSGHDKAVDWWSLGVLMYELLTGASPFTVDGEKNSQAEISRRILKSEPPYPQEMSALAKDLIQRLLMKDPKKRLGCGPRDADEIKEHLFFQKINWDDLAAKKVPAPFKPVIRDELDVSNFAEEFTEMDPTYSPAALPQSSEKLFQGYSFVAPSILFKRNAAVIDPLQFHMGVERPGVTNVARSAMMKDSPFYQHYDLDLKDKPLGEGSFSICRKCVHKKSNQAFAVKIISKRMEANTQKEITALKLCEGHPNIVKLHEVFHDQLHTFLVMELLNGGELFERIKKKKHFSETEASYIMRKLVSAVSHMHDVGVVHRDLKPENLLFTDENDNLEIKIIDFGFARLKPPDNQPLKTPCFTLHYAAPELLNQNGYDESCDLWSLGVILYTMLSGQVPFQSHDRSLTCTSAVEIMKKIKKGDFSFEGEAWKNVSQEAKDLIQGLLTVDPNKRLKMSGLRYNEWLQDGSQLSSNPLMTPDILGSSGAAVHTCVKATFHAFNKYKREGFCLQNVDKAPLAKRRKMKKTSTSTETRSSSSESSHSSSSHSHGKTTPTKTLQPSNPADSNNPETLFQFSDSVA

| Compound | inhibition [1] [%] | inhibition [2] [%] | inhibition [3] [%] | inhibition [4] [%] | inhibition [5] [%] | inhibition [6] [%] | inhibition [7] [%] |
| --- | --- | --- | --- | --- | --- | --- | --- |
| CN1CCN(c2ccc(-c3cnc4c(c3)N(Cc3cc(Cl)ccc3C(F)(F)F)CCN4)cn2)CC1 | < 50 | < 50 | < 50 | < 50 | < 50 | < 50 | < 50 |
| CN1CCN(c2ccc(-c3cnc4c(c3)N(Cc3cc(Cl)ccc3Cl)CCN4)cn2)CC1 | < 50 | < 50 | < 50 | < 50 | < 50 | < 50 | < 50 |
| COC1CCN(C(=O)c2ccc(-c3cnc4c(c3)N(Cc3cc(Cl)ccc3C(F)(F)F)CCN4)cc2)CC1 | < 50 | – | < 50 | < 50 | < 50 | < 50 | < 50 |
| FC(F)(F)c1ccc(Cl)cc1CN1CCNc2ncc(-c3ccnc(N4CCNCC4)c3)cc21 | < 50 | < 50 | < 50 | < 50 | < 50 | < 50 | < 50 |

The remaining lines, values ahead:

| inhibition [1] [%] | inhibition [2] [%] | inhibition [3] [%] | inhibition [4] [%] | inhibition [5] [%] | inhibition [6] [%] | inhibition [7] [%] | Compound |
| --- | --- | --- | --- | --- | --- | --- | --- |
| < 50 | < 50 | < 50 | < 50 | < 50 | < 50 | < 50 | CC(=O)N1CCN(c2cc(-c3cnc4c(c3)N(Cc3cc(Cl)ccc3C(F)(F)F)CCN4)ccn2)CC1 |
| < 50 | – | < 50 | < 50 | < 50 | < 50 | < 50 | O=C(O)c1ccc(-c2cnc3c(c2)N(Cc2cc(Cl)ccc2C(F)(F)F)CCN3)cc1 |
| < 50 | – | < 50 | < 50 | < 50 | < 50 | < 50 | O=C(c1ccc(-c2cnc3c(c2)N(Cc2cc(Cl)ccc2C(F)(F)F)CCN3)cc1)N1CCCCC1 |
| < 50 | < 50 | < 50 | < 50 | < 50 | < 50 | < 50 | CN1CCN(c2ccc(-c3cnc4c(c3)N(Cc3cc(F)ccc3F)CCN4)cn2)CC1 |
| < 50 | < 50 | < 50 | < 50 | < 50 | < 50 | < 50 | CN1CCN(c2ccc(-c3cnc4c(c3)N(Cc3c(F)ccc(F)c3Cl)CCN4)cn2)CC1 |
| < 50 | – | < 50 | < 50 | < 50 | < 50 | < 50 | O=C(c1ccc(-c2cnc3c(c2)N(Cc2cc(Cl)ccc2C(F)(F)F)CCN3)cc1)N1CCC(N2CCCC2)CC1 |
